Bioassay records: PubChem BioAssay, The Scripps Research Institute Molecular Screening Center
Hits are enriched below; roughly 1.8% of the tested compounds scored in any of these assays.
CHRM4 PAM = CHRM4 positive allosteric modulation; P08173; CHO-K1 hM4/Gqi5, Fluo-8 calcium fluorescence, ACh EC20; 0% = ACh EC20, 100% = maximal ACh; activation, % at 3 µM; actives 0.4% (n = 360,000); AID 624126;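 active = activation above its plate's cutoff, the mean activation of sample wells plus 3 SD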
CHRM5 antagonist = CHRM5 antagonism in calcium assay. AID 624040. actives 0.59% (n = 360,000). inhibition, % at 3 µM. CHO-hM5 cells, Fluo-8 calcium fluorescence, ACh EC80. P08912;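 active = inhibition above a per-plate cutoff, the mean of that plate's test compounds plus 3 SD, cut at about 27% in these data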;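 also: 0% = acetylcholine EC80 with DMSO and 100% = DMSO without agonist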
Target sequence (P08912 whole entry, looked up): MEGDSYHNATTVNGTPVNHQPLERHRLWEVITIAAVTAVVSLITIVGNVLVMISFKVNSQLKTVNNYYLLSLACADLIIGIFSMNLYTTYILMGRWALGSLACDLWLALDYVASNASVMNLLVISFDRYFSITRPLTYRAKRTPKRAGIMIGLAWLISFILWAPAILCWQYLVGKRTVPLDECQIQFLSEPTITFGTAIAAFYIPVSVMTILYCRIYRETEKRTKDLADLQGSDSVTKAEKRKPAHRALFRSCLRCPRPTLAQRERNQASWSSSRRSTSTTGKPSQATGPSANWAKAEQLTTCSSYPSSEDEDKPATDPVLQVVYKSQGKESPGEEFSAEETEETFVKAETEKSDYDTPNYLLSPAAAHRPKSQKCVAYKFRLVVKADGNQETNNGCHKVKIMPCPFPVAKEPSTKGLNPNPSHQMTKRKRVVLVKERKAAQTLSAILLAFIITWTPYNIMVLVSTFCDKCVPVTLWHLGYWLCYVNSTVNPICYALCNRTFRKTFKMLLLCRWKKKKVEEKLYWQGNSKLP
M5 ag = CHRM5 agonism in calcium assay; P08912; CHO-K1 hM5 cells, Fluo-8 calcium fluorescence; 0% DMSO wells, 100% maximal acetylcholine response; activation, % at 3 µM; actives 0.19% (n = 360,000);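 active = activation above the run's mean over test compounds plus 3 SD, cut at about 23% in these data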;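 also: signal is peak over basal fluorescence ratio across the kinetic read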
M5 PAM = CHRM5 positive allosteric modulation | P08912 | CHO-K1 hM5, Fluo-8 calcium, ACh EC20 PAM; 0% = ACh EC20, 100% = ACh EC100 | activation, % at 3 µM | actives 0.3% (n = 360,000) | AID 624038;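 active = activation above the run cutoff, the mean activation of all test compounds plus 3 SD, cut at about 18% in these data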
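Probe or stimulus: acetylcholine, EC20 level; Assay system: human M5 receptor in CHO-K1 cells; Schedule: compound preincubation 140 s before EC20 acetylcholine addition; Technique: intracellular calcium via Fluo-8 fluorescence; Dosing: single-point, 3 µM nominal; Read-out basis: percent activation from peak-over-basal fluorescence ratio, scaled EC20-to-EC100 acetylcholine; Repeats: one well per compound, no replicates.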
CHRM4 antagonist = antagonists of human muscarinic M4 receptor (CHRM4); inhibition, % at 3 µM; P08173; actives 0.73% (n = 360,000); CHO-hM4 cells, ACh EC80, Fluo-8 calcium fluorescence;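 active = inhibition above its plate's cutoff, the mean inhibition of sample wells plus 3 SD, cut at about 27% in these data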;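 also: 0% = acetylcholine EC80 with DMSO and 100% = DMSO without agonist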
CHRM4 agonist = agonists of human muscarinic M4 receptor (CHRM4); P08173; CHO-K1 hM4/Gqi5, Fluo-8 calcium fluorescence; vehicle 0%, full acetylcholine response 100%; activation, % at 3 µM; actives 0.14% (n = 360,000); AID 624127;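 active = activation above the run mean over all test wells plus 3 SD, cut at about 32% in these data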;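 also: peak over basal fluorescence ratio per well then scaled between controls; 0% = DMSO wells and 100% = acetylcholine at EC100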
* marks the source's active call; other numbers are inactive results.

SMILES	CHRM4 PAM	CHRM5 antagonist	M5 ag	M5 PAM	CHRM4 antagonist	CHRM4 agonist
O=C1C(=C2CCc3ccccc32)Cc2ccccc21	0	-1	-2	-2	5	0
CC1Cc2ccccc2N1S(=O)(=O)c1cnc[nH]1 (stereo not given)	7	-4	5	43*	-2	1
COc1cc(C(=O)NC2CC(C)(C)Cc3c2cnn3-c2ccccc2)cc(OC)c1OC (stereo not given)	4	3	-2	0	-2	-1
CCOC(=O)C1=C(CC)Nc2ccccc2N/C1=N\S(=O)(=O)c1cc(Br)ccc1Br	-17	65*	2	-16	15	29
Cc1ccc([N+](=O)[O-])cc1S(=O)(=O)NCCc1c(C)[nH]c2c(C)cccc12	-6	19	2	-6	28*	4
O=C(CN1C(=O)NC2(CCCCC2)C1=O)Nc1cccc2ncccc12	24*	8	1	-8	-25	0
CCOC(=O)Nc1ccc2c(c1)N(C(=O)CN(CC)CC)c1ccccc1CC2	-12	3	-27	-26	32*	-1
CC1=NN(c2cccc(C(=O)O)c2)C(=O)/C1=C\C=C/c1ccccc1	24*	-2	-2	2	4	1
CN1CCS/C1=C/C=C1/SC(=S)N(Cc2ccccc2)C1=O	-7	13	16	-4	21	9
O=C(CSc1nnc(C2CC2)n1C1CC1)c1cc(F)ccc1F	11	8	4	-3	-13	0
COCCN1Cc2cccc(C(=O)Nc3cc(C)cc(C)c3)c2C1=O	-2	-1	-7	-1	0	1
Cc1nc2ccccc2cc1OCc1ccccc1	-10	24	2	-14	6	6
Cc1ccc(S(=O)(=O)c2nnn3c2nc(NC2CCN(Cc4ccccc4)CC2)c2ccccc23)cc1C	-12	-2	-6	-3	43*	3
O=C(c1ccccc1)N(C1=NCCCCS1)c1ccccc1	-6	-5	-1	0	-5	-1
Nc1c(C(=O)Nc2nccs2)sc2nc(-c3cccs3)cc(C(F)(F)F)c12	-17	34*	22	-12	22	21
CCCCCCCCCC[N+](C)(C)CC/C=C1/c2ccccc2Sc2ccc(Cl)cc21	-20	60*	-8	-19	41*	-1
C/C=C(\C)CN1CCC(n2nccc2NC(=O)CCCc2ccccc2)CC1	-2	-6	-3	2	-5	1
CCOC(=O)c1c(NC(=O)CSc2nnc(-c3ccc(C)cc3)o2)sc(C(C)=O)c1C	17	18	-1	-5	-7	1
CCN(CC)CC(=O)N1c2ccccc2Sc2ccccc21	-18	92*	-5	-18	84*	1
Fc1ccc(-c2[nH]ncc2CN2CCN(c3ccc(F)cc3)CC2)cc1	-4	5	31*	2	2	9
COc1cc(C2/C(=C(\O)c3ccc4c(c3)CC(C)O4)C(=O)C(=O)N2CCN2CCOCC2)cc(OC)c1OC (stereo not given)	1	4	-2	-2	-1	2
CCOC(=O)CCCCCC(=O)Nc1ccc2c(c1)C(=O)N([C@H](C)CO)C[C@H](C)[C@@H](CN(C)S(C)(=O)=O)OCCCC[C@@H](C)O2	11	5	1	2	-13	1
CCOC(=O)c1ccc(NC(=S)NCc2ccc(F)cc2)cc1	-18	19	10	-26	10	20
C=CCn1c(SCCC)nc(O)cc1=O	-4	9	22	-9	2	62*
COc1ccc(N(CC(=O)Nc2c(C)n(C)n(-c3ccccc3)c2=O)S(=O)(=O)c2ccc(F)cc2)cc1	22*	11	-1	21*	-8	4
SMILES	CHRM4 PAM	CHRM5 antagonist	M5 ag	M5 PAM	CHRM4 antagonist	CHRM4 agonist
CCOC(=O)C1=CCC(c2ccccc2)N(S(=O)(=O)c2ccccc2C)C1 (stereo not given)	-9	-8	-5	-12	2	-1
Cc1ccc(S(=O)(=O)Nc2cccc(/C=C/C(=O)O)c2)cc1	8	-1	-3	46*	0	1
CC1(C)CC(=O)C=C(C#CC2(O)CCCCC2)C1	2	-4	0	1	-13	2
C[C@@H]1CCCCO[C@H](CN(C)S(=O)(=O)c2cn(C)cn2)[C@H](C)CN([C@@H](C)CO)C(=O)c2cc(NC(=O)c3ccccc3)ccc2O1	3	9	1	1	0	0
CC(C)NC(=O)c1cc(C2CCCCN2C(=O)c2ccc(C#N)cc2)on1 (stereo not given)	11	4	0	-4	-13	2
Cc1cc2cc(CNC(=S)NC3CCCCC3)ccc2[nH]1	11	6	1	-2	-9	2
CNc1cc(C)nc(N2CCOCC2)n1	-15	29*	-3	-18	3	12
CN(Cc1ccccc1)C(=O)CN1CCN(C(c2ccccc2)c2ccccc2)CC1	-27	11	-18	-34	50*	0
Cn1cnc(S(=O)(=O)Nc2ccc(C(F)(F)F)cc2)c1	4	2	-2	-4	-11	1
CC1(C(=O)NS(=O)(=O)c2ccc(C#N)cc2)CCN1C(=O)C1(c2ccccc2)CCCC1 (stereo not given)	18*	-3	-1	1	-15	2
O=C(COC(=O)c1cc(=O)[nH]c2ccccc12)Nc1ccc(Cl)cn1	5	12	1	3	0	1
C=CCn1c(SCC(=O)Nc2cccnc2Cl)nnc1-c1ccc(Cl)cc1	16	28*	8	26*	22	1
CCC(C)(CN(C)C)OC(=O)c1ccccc1 (stereo not given)	6	-5	-1	5	-9	0
CCCn1c(N)c(C(=O)CSc2nnc(C3CC3)n2Cc2ccccc2)c(=O)n(C)c1=O	1	12	-2	-3	11	0
C[C@H](O)CNC(=O)c1[nH]cnc1C(=O)N[C@@H](C)c1ccccc1	1	-7	1	8	-3	1
CC(C)CNC(=O)NC1(C(F)(F)F)Oc2ccccc2O1	-2	0	2	5	1	4
Cn1cc(C(=O)c2cccc(Cl)c2)cc1C#N	26*	-3	-2	1	6	6
Oc1ccc(Nc2nc(-c3ccc(O)cc3)cs2)cc1	34*	0	1	12	-2	0
Cc1ccnc(NS(=O)(=O)c2ccc(NC(=O)C34CC5CC(CC(C5)C3)C4)cc2)n1	4	0	-4	28*	-16	0
